According to PubChem BioAssay:
Active and inactive are the calls of the source.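 Rule for the calls, unless noted: active = viability at or below 30% in both replicate assays; inconclusive = viability at or below 30% in just one of the two assays; inactive = the rest.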

How the values were obtained:
[1] = Her2 expression decrease, cell viability multiplex – SKBR3 breast tumor cells, AlphaScreen, ATP viability, primary screen (AID 461;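 active = Her2 level under about 52% in both replicate screens, with viability over 70% of control, limit read from the data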;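 for Her2 level: lower value means less Her2 protein in the cells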;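 for viability: percent of carrier control wells set as 100% viability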); conditions: SKBR3 Her2 protein level, 18-24 h, measured here: SKBR3 viability, ATP luminescence, at 10 µM
[2] = molecular target: Receptor tyrosine-protein kinase erbB-2 (Homo sapiens) (UniProt P04626); assay: as above; conditions: 18-24 h, at 10 µM, stronger effect = lower value
Sequence of Receptor tyrosine-protein kinase erbB-2 (Homo sapiens) (P04626 whole entry, looked up): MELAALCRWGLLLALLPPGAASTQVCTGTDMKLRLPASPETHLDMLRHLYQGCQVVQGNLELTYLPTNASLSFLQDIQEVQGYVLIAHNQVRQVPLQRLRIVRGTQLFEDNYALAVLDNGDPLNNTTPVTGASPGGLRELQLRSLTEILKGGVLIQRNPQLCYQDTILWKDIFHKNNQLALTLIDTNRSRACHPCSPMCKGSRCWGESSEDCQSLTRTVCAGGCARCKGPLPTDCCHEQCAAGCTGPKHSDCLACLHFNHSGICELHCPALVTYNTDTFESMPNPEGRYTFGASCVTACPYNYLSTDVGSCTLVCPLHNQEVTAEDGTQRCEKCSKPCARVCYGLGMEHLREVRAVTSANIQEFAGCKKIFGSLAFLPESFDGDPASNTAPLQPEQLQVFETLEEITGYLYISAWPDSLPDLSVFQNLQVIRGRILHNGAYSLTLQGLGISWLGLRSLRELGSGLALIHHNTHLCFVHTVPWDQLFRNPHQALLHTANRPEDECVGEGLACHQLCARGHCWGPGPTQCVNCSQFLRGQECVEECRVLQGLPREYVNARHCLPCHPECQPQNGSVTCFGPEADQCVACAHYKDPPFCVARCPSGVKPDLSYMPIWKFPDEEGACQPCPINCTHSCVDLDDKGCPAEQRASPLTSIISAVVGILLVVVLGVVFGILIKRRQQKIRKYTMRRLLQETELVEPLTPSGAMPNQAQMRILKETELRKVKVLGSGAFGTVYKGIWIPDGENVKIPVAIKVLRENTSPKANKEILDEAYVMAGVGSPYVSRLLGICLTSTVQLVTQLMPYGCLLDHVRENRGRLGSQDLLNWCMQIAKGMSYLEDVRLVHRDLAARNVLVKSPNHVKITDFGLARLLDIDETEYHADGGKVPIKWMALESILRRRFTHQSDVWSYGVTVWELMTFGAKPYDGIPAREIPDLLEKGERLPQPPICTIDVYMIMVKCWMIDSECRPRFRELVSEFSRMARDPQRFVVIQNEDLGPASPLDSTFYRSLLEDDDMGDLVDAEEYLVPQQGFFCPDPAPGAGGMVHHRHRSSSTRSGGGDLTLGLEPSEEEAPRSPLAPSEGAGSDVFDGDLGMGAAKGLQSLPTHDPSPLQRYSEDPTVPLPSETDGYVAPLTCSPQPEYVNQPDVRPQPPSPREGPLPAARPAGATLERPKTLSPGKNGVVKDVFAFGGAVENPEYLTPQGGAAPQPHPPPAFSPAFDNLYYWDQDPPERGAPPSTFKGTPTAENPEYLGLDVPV

[3] = reduced viability of SK-BR-3 breast cancer cells – cell-based, 24 h, human, pilot screen (AID 572;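 active = viability at or below 10% of carrier control in both of two separate runs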;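 note: compound exposure lasted between 18 and 24 h rather than exactly 24 h; 100% = carrier-treated control wells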); conditions: SK-BR-3 viability, CellTiter-Glo luminescence, at 10 µM, stronger effect = lower value
[4] = HUVEC growth inhibition – cell-based, human, primary screen (AID 575); conditions: HUVEC proliferation, CellTiter-Glo luminescence, 72 h; at 10 µM; stronger effect = lower value;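 note: 100% = median of untreated cell wells with 0.1% DMSO on each plate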
Procedure, shortened: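 Test system: HUVEC primary cells. Quantity: 1250 endothelial cells in each well. Dosing: single-point 10 µM, DMSO 0.1% final. Incubation: 72 h treatment at 37 °C. Measured by: CTG luminescence. Control set: DMSO cell controls and MePR drug controls. Plate: collagen-coated 384-well format.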

[5] = H69AR cell proliferation blockers – human, duplicate replicates, primary screen (AID 580;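 active = viability at or under a set limit in both replicates, limit being median viability minus 3 SD, cut at about 48% in these data, passing the limit was not always enough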;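 note: 100% = mean luminescence of untreated wells and 0% = no signal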); conditions: H69AR lung tumor cells viability, ATP luminescence, 72 h; at 10 µM; stronger effect = lower value
[6] = MRP1 drug-resistance reversers in H69AR cells – cell-based, doxorubicin co-treatment, pilot screen (AID 601;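 active = viability loss from added drug above about 55%, and viability with drug at most 40%, in both replicates, limit read from the data, passing the limit was not always enough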); conditions: CellTiter-Glo, 72 h, at 10 µM; for differential viability (reversal): stronger effect = higher value
[7] = yeast transport mutant growth inhibition pilot in 384-well plates, post-Golgi transport modulator project (AID 636; in the data active = inhibition above about 31%); conditions: absorbance 615 nm, about 18 h, stronger effect = higher value
[8] = growth suppression of yeast trafficking mutant, preliminary HTS, modulators of trafficking downstream of Golgi apparatus project, 1536-format plate, OD 615 nm (AID 637; in the data active = inhibition above about 30%); conditions: yeast transport mutant growth, absorbance 615 nm, 18 h; stronger effect = higher value
[9] = H69AR cells + 2 uM doxorubicin, measured here: viability with 2 uM doxorubicin, stronger effect = lower value
[10] = H69AR cells, compound alone cytotoxicity

| SMILES | viability [1] [%] | Her2 level [2] | viability [3] | viability [4] | viability [5] | differential viability (reversal) ([6]; H69AR cells + 2 uM doxorubicin) | viability [6, 9] [%] | viability [6, 10] [%] | inhibition [7] | inhibition [8] |
| --- | --- | --- | --- | --- | --- | --- | --- | --- | --- | --- |
| COc1ccc(CCNC(=O)CN(c2ccccc2OC)S(C)(=O)=O)cc1 | 112 | 99.5% (inactive) | 112% (inactive) | 93.5% (inactive) | 99.9% (inactive) | 15.6% (inactive) | 84.3 | 99.9 | -2.08% (inactive) | -1.48% (inactive) |
| CC(=O)N1CCc2cc(S(=O)(=O)CCC(=O)Nc3cccc(F)c3)ccc21 | 109 | 104% (inactive) | 109% (inactive) | 97.3% (inactive) | 93.8% (inactive) | 13.1% (inactive) | 80.7 | 93.8 | -4.74% (inactive) | -1.5% (inactive) |
| Cc1oc(-c2ccccc2F)nc1CS(=O)(=O)CC(=O)N1CCCCCC1 | 99 | 108% (inactive) | 99% (inactive) | 101% (inactive) | 100% (inactive) | 13.4% (inactive) | 87.1 | 100 | 1.07% (inactive) | -3.28% (inactive) |
| CCOC(=O)Cn1c(CN2CCOCC2)nc2c1c(=O)[nH]c(=O)n2C | 95 | 109% (inactive) | 95% (inactive) | 97.5% (inactive) | 99.7% (inactive) | 0.165% (inactive) | 99.5 | 99.7 | -3.72% (inactive) | -0.67% (inactive) |
| CCOc1ccc(N(CC(=O)NCC2CCCO2)S(=O)(=O)c2ccc(OC)c(OC)c2)cc1 (stereo not given) | 105 | 98.5% (inactive) | 105% (inactive) | 118% (inactive) | 116% (inactive) | 19.2% (inactive) | 96.3 | 116 | -4% (inactive) | -5.97% (inactive) |
| O=C(NCc1cccs1)C1CC(c2ccccc2O)=NO1 (stereo not given) | 74 | 78.5% (inactive) | 74% (inactive) | 63.4% (inactive) | 104% (inactive) | 16.5% (inactive) | 87.3 | 104 | -3.73% (inactive) | -0.33% (inactive) |
| O=C(CSc1nnnn1C1CCCC1)NCc1ccc2c(c1)OCO2 | 86 | 89% (inactive) | 86% (inactive) | 93.7% (inactive) | 102% (inactive) | 3.33% (inactive) | 98.6 | 102 | -6.22% (inactive) | 2.46% (inactive) |
| O=C(CN(Cc1cccs1)C(=O)CNS(=O)(=O)c1ccccc1)NCc1ccco1 | 98 | 96.5% (inactive) | 98% (inactive) | 101% (inactive) | 101% (inactive) | 12.7% (inactive) | 88 | 101 | 0.13% (inactive) | -3.33% (inactive) |
| COc1ccccc1CCNC(=O)C1CCCO1 (stereo not given) | 108 | 97% (inactive) | 108% (inactive) | 92.1% (inactive) | 98.9% (inactive) | 7.17% (inactive) | 91.7 | 98.9 | -6.18% (inactive) | -11.3% (inactive) |
| CC(=O)NC1CC2CCCC(C1)N2CC(=O)Nc1ccccc1 (stereo not given) | 95.5 | 97% (inactive) | 95.5% (inactive) | 88.9% (inactive) | 96.7% (inactive) | 11.4% (inactive) | 85.2 | 96.7 | 0.13% (inactive) | -6.98% (inactive) |
| CC(C)N(O)C(=O)NC(C)(C)C | 110 | 99% (inactive) | 110% (inactive) | 97.8% (inactive) | 93.8% (inactive) | -5.12% (inactive) | 98.9 | 93.8 | -2.8% (inactive) | 5% (inactive) |
| CCCCOC(=O)Cn1c(=N)n(CCN2CCOCC2)c2ccccc21 | 77 | 102% (inactive) | 77% (inactive) | 85.4% (inactive) | 95.5% (inactive) | 16.3% (inactive) | 79.2 | 95.5 | -7.47% (inactive) | 0.16% (inactive) |
| Cc1ccc(S(=O)(=O)CC2CSc3nnc(C)c(=O)n32)cc1 (stereo not given) | 136 | 112% (inactive) | 136% (inactive) | 125% (inactive) | 88% (inactive) | 2.67% (inactive) | 85.4 | 88 | -5.26% (inactive) | 1.17% (inactive) |
| CC(C)(C)NC(=O)COC(=O)c1snc(C(=O)NC2CCCCC2)c1N | 86 | 75% (inactive) | 86% (inactive) | 51.9% (inactive) | 101% (inactive) | 12.7% (inactive) | 88.1 | 101 | -0.95% (inactive) | 1.59% (inactive) |
| Cc1cc(Nc2ccccc2F)n2ncnc2n1 | 101 | 97.5% (inactive) | 101% (inactive) | 99% (inactive) | 97.1% (inactive) | 8.83% (inactive) | 88.3 | 97.1 | -0.67% (inactive) | 0.16% (inactive) |
| CCCc1cc(Nc2cccc(OC)c2)n2ncnc2n1 | 83 | 129% (inactive) | 83% (inactive) | 94.6% (inactive) | 81.2% (inactive) | -0.635% (inactive) | 81.8 | 81.2 | -4.1% (inactive) | -5% (inactive) |

| SMILES | viability [1] [%] | Her2 level [2] | viability [3] | viability [4] | viability [5] | differential viability (reversal) ([6]; H69AR cells + 2 uM doxorubicin) | viability [6, 9] [%] | viability [6, 10] [%] | inhibition [7] | inhibition [8] |
| --- | --- | --- | --- | --- | --- | --- | --- | --- | --- | --- |
| O=C(CCCn1c(=S)[nH]c2cc3c(cc2c1=O)OCO3)N1CCN(c2ccccc2F)CC1 | 77 | 95% (inactive) | 77% (inactive) | 68% (inactive) | 83.7% (inactive) | -9.88% (inactive) | 93.6 | 83.7 | -4.32% (inactive) | -2.95% (inactive) |
| O=C(COC(=O)Cc1cccc(C(F)(F)F)c1)NCC1CCCO1 (stereo not given) | 94 | 98.5% (inactive) | 94% (inactive) | 96.5% (inactive) | 96.4% (inactive) | 22.8% (inactive) | 73.5 | 96.4 | -5.13% (inactive) | -4.36% (inactive) |
| CN(C)CC(=O)N1c2ccccc2CCc2ccc(NC(=O)c3ccc(N)cc3)cc21 | 103 | 102% (inactive) | 103% (inactive) | 82.1% (inactive) | 83.8% (inactive) | -4.88% (inactive) | 88.7 | 83.8 | -5.79% (inactive) | 4.26% (inactive) |
| Cn1cccc1Cc1nnc(SCC(=O)Nc2ccccc2F)n1CCc1ccccc1 | 78.5 | 91% (inactive) | 78.5% (inactive) | 89.4% (inactive) | 83.7% (inactive) | 1.68% (inactive) | 82.1 | 83.7 | 1.15% (inactive) | 2.67% (inactive) |
| O=C(OCCCN1C(=O)c2ccccc2C1=O)c1ccco1 | 102 | 105% (inactive) | 102% (inactive) | 96% (inactive) | 95.2% (inactive) | 1.29% (inactive) | 93.9 | 95.2 | 0.79% (inactive) | -0.16% (inactive) |
| CCn1cc(C(=O)NCCN(C)CCc2ccccc2)c(=O)c2cc(S(=O)(=O)N(C)C)ccc21 | 90 | 106% (inactive) | 90% (inactive) | 75.9% (inactive) | 81.2% (inactive) | 1.48% (inactive) | 79.8 | 81.2 | -1.73% (inactive) | 12.6% (inactive) |
| CN(C)/C=C1\N=C(c2ccc(Cl)cc2Cl)OC1=O | 102 | 108% (inactive) | 102% (inactive) | 92.7% (inactive) | 95.9% (inactive) | 19.6% (inactive) | 76.3 | 95.9 | -3.29% (inactive) | -3.97% (inactive) |
| COc1ccc(-n2cnnc2SCCC#N)cc1 | 106 | 96.5% (inactive) | 106% (inactive) | 88.3% (inactive) | 106% (inactive) | 16.2% (inactive) | 89.5 | 106 | -3.33% (inactive) | 3.71% (inactive) |
| C=CCNC(=O)CNS(=O)(=O)c1ccc(F)cc1 | 87 | 95.5% (inactive) | 87% (inactive) | 92.5% (inactive) | 95.4% (inactive) | 1.88% (inactive) | 93.6 | 95.4 | -1.45% (inactive) | 0% (inactive) |
| CCOC(=O)c1sc2nc3c(cc2c1N)COC(C)(C)C3 | 97 | 92% (inactive) | 97% (inactive) | 111% (inactive) | 98.4% (inactive) | 3.91% (inactive) | 94.5 | 98.4 | -6.4% (inactive) | -3.23% (inactive) |
| Cn1cnnc1Sc1nc2c(c(=O)n(C)c(=O)n2C)n1C | 87 | 98.5% (inactive) | 87% (inactive) | 107% (inactive) | 102% (inactive) | 5.7% (inactive) | 96.5 | 102 | -0.79% (inactive) | -9.09% (inactive) |
| CC1CCN(C(=S)c2ccccc2O)CC1 | 116 | 105% (inactive) | 116% (inactive) | 92.8% (inactive) | 89% (inactive) | -0.9% (inactive) | 89.9 | 89 | -5.2% (inactive) | -6.29% (inactive) |
| c1cc2c(cc1C1=Nn3c(nnc3C3CCCCC3)SC1)OCO2 | 133 | 108% (inactive) | 133% (inactive) | 64.8% (inactive) | 9.93% (active) | -67.4% (inactive) | 77.3 | 9.93 | -1.84% (inactive) | 3.06% (inactive) |
| O=C(O)CCC(=O)Nc1nc(-c2ccccc2)cs1 | 92 | 84.5% (inactive) | 92% (inactive) | 98.5% (inactive) | 91.3% (inactive) | -4.88% (inactive) | 96.1 | 91.3 | -6.4% (inactive) | -1.48% (inactive) |
| O=C1C2C3C=CC(C3=C3CCCCC3)C2C(=O)N1c1ccccc1 (stereo not given) | 131 | 89.5% (inactive) | 131% (inactive) | 103% (inactive) | 95.8% (inactive) | 1.16% (inactive) | 94.7 | 95.8 | -3.12% (inactive) | -2.06% (inactive) |
| COc1ccc(-c2nnc(SCC(=O)Nc3cc(C)on3)n2C)cc1OC | 101 | 90% (inactive) | 101% (inactive) | 108% (inactive) | 105% (inactive) | 11.9% (inactive) | 92.6 | 105 | -6.22% (inactive) | 4.59% (inactive) |
